Test results from ChEMBL document CHEMBL1142116, “Mixed lignan-neolignans from Tarenna attenuata” (J Nat Prod, 2007).

Tests used:
Assay type in all cases: functional
[1] = system: Radical scavenging activity; assay: Antioxidant effect assessed as DPPH radical scavenging activity
Method in brief: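 Compound at five concentrations (0.16–100.0 µM) mixed 1:1 with 0.1 mM DPPH in EtOH, 30 min at 37 °C, absorbance at 517 nm. Scavenging % = (Acontrol − Asample)/Acontrol × 100; IC50 from concentration series.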

PC-12 [2] = assay: Antioxidant effect against hydrogen peroxide-induced impairment in PC12 cells assessed as cell viability at 0.4 uM by MTT assay relative to control; details: Rattus norvegicus, read-out: Activity
Method in brief: (§1)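 PC12 cells seeded in RPMI 1640 with 10% newborn bovine serum; after 24 h, compound (0.4–50 µM) added together with freshly prepared H2O2 (0.2 mM final) in PBS for 1 h. Then MTT (0.5 mg/mL in PBS) for 4 h, lysis with 5% i-BuOH/10% SDS/0.004% HCl overnight, OD 570 nm; viability as % of untreated control; n = 5, mean ± SD.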

PC-12 [3] = assay: Antioxidant effect against hydrogen peroxide-induced impairment in PC12 cells assessed as cell viability at 2 uM by MTT assay relative to control; details: Rattus norvegicus, read-out: Activity; method in brief: as §1
PC-12 [4] = assay: Antioxidant effect against hydrogen peroxide-induced impairment in PC12 cells assessed as cell viability at 10 uM by MTT assay relative to control; details: Rattus norvegicus, read-out: Activity; method in brief: as §1
PC-12 [5] = assay: Antioxidant effect against hydrogen peroxide-induced impairment in PC12 cells assessed as cell viability at 50 uM by MTT assay relative to control; details: Rattus norvegicus, read-out: Activity; method in brief: as §1

Compound | IC50 [1] | viability at 0.4 µM (PC-12 [2]) | viability at 2 µM (PC-12 [3]) | viability at 10 µM (PC-12 [4]) | viability at 50 µM (PC-12 [5])
COc1cc(C(O)C(CO)Oc2c(OC)cc([C@@H]3Oc4c(OC)cc(/C=C/C=O)cc4[C@H]3CO)cc2OC)ccc1O (stereo not given in full) | 147 µM | 56.9% | 56.8% | 62.6% | 64.8%
COc1cc2c(c(OC)c1O)[C@@H](CO)[C@@H](c1cc(OC)c(OC)c(OC)c1)O2 | 45 µM | 61.4% | 58% | 58.2% | 55%
CCOC(c1ccc(O)c(OC)c1)C(O)CO (stereo not given) | 132 µM | 54.1% | 54.9% | 56.8% | 57.3%
COc1cc([C@H](O)[C@@H](CO)Oc2c(OC)cc([C@@H]3OC[C@@H]4[C@H]3CO[C@H]4c3cc(OC)c(O[C@H](CO)[C@@H](O)c4cc(OC)c(O)c(OC)c4)c(OC)c3)cc2OC)ccc1O | 87 µM | 51.9% | 54.3% | 54.7% | 54.1%
COc1cc(C(O)C(CO)Oc2ccc(C(O)C(CO)Oc3c(OC)cc([C@@H]4Oc5c(OC)cc(/C=C/C=O)cc5[C@H]4CO)cc3OC)cc2OC)ccc1O (stereo not given in full) | 201 µM | 52.8% | 47.9% | 64.4% | 55.9%
COc1cc(C(O)C(CO)Oc2c(OC)cc(C(O)C(CO)Oc3c(OC)cc([C@@H]4Oc5c(OC)cc(/C=C/C=O)cc5[C@H]4CO)cc3OC)cc2OC)ccc1O (stereo not given in full) | 127 µM | 50.3% | 54.7% | 55.2% | 51%
COc1cc(C(O)C(CO)Oc2c(OC)cc([C@@H]3OC[C@@H]4C(=O)OC[C@@H]43)cc2OC)ccc1O (stereo not given in full) | 72 µM | 59.3% | 61.8% | 59.4% | 45.7%
COc1cc([C@H](O)[C@@H](CO)Oc2c(OC)cc([C@@H]3OC[C@@H]4[C@H]3CO[C@H]4c3cc(OC)c(O[C@H](CO)[C@@H](O)c4ccc(O)c(OC)c4)c(OC)c3)cc2OC)ccc1O | 55 µM | 52.2% | 53.2% | 54.3% | 55.3%
CC1=NN(c2ccccc2)C(=O)C1 [EDARAVONE] | 27 µM | 55.5% | 53.1% | 47.8% | 25.6%
